Data set [1] can be described thus: Inhibition of G9a/GLP in HMBA-stiumulated mouse FLC clone 745 cells assessed as increase in erythroid differentiation at IC50 concentration measured after 72 hrs by benzidine-H2O2 based assay (reference value: 69.6%). As to conditions: condition erythroleukemia.
The nature of data set [2]: Cytotoxicity against HMBA-stiumulated mouse FLC clone 745 cells assessed as cell viability measured after 48 hrs by Neubauer chamber based microscopic analysis (reference value: 50.563%). The data set is classed as toxicity. As to conditions: HMBA-stimulated FLC clone 745 cells, read-out: Activity.
The subject of the next data set is FLC clone 745. Put plainly: Cytotoxicity against mouse FLC clone 745 cells assessed as reduction in cell viability at IC50 concentration measured up to 96 hrs by Neubauer chamber based microscopic analysis. The data set is classed as toxicity. To be noted: flc clone 745, 96 h. A digest of the protocol:
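MEL-745 cells treated continuously with compound at its previously determined 48 h IC50, without inducer, for up to 96 h. Total cell number counted daily in a Neubauer chamber. Final DMSO ≤0.2% v/v.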

The nature of data set [3]: Cytotoxicity against mouse FLC clone 745 cells assessed as reduction in cell viability measured after 48 hrs by Neubauer chamber based microscopic analysis. The data set is classed as toxicity.
Data set [4] in a line: Inhibition of G9a/GLP in HMBA-stiumulated mouse FLC clone 745 cells assessed as increase in erythroid differentiation at IC50 concentration measured after 96 hrs by benzidine-H2O2 based assay (reference value: 79.45%). As to conditions: condition erythroleukemia.
For data set [5], the target named is Histone-lysine N-methyltransferase, H3 lysine-79 specific (Mus musculus) (UniProt F7CVL0). Put plainly: Inhibition of DOT1L in HMBA-stiumulated mouse FLC clone 745 cells assessed as increase in erythroid differentiation at IC50 concentration measured after 96 hrs by benzidine-H2O2 based assay (reference value: 79.45%). The class given is cell-based.
Data set [6] has the same target. Put plainly: Inhibition of DOT1L in HMBA-stiumulated mouse FLC clone 745 cells assessed as increase in erythroid differentiation at IC50 concentration measured after 72 hrs by benzidine-H2O2 based assay (reference value: 69.6%). The class given is cell-based.
Data set [7] concerns the target Protein arginine N-methyltransferase 3 (Mus musculus) (UniProt Q922H1). Put plainly: Inhibition of PRMT3 in HMBA-stiumulated mouse FLC clone 745 cells assessed as increase in erythroid differentiation at IC50 concentration measured after 96 hrs by benzidine-H2O2 based assay (reference value: 79.45%). The class given is cell-based.
Data set [8] has the same target. Put plainly: Inhibition of PRMT3 in HMBA-stiumulated mouse FLC clone 745 cells assessed as increase in erythroid differentiation at IC50 concentration measured after 72 hrs by benzidine-H2O2 based assay (reference value: 69.6%). The class given is cell-based.
Data set [9] addresses Histone-lysine N-methyltransferase EZH2 (Mus musculus) (UniProt Q61188). Put plainly: Inhibition of EZH2 in HMBA-stiumulated mouse FLC clone 745 cells assessed as increase in erythroid differentiation at IC50 concentration measured after 72 hrs by benzidine-H2O2 based assay (reference value: 69.6%). The data set is classed as cell-based.
For data set [10] the target is unchanged. Put plainly: Inhibition of EZH2 in HMBA-stiumulated mouse FLC clone 745 cells assessed as increase in erythroid differentiation at IC50 concentration measured after 96 hrs by benzidine-H2O2 based assay (reference value: 79.45%). The data set is classed as cell-based.
Data set [11] has as its target Histone-lysine N-methyltransferase KMT5B (Mus musculus) (UniProt Q3U8K7). In words: Inhibition of SUV420H1 in HMBA-stiumulated mouse FLC clone 745 cells assessed as increase in erythroid differentiation at IC50 concentration measured after 96 hrs by benzidine-H2O2 based assay (reference value: 79.45%). The class given is cell-based.
Data set [12] shares this target. Put plainly: Inhibition of SUV420H1 in HMBA-stiumulated mouse FLC clone 745 cells assessed as increase in erythroid differentiation at IC50 concentration measured after 72 hrs by benzidine-H2O2 based assay (reference value: 69.6%). The data set is classed as cell-based.
Data set [13] addresses N-lysine methyltransferase SMYD2 (Mus musculus) (UniProt Q8R5A0). Put plainly: Inhibition of SMYD2 in HMBA-stiumulated mouse FLC clone 745 cells assessed as increase in erythroid differentiation at IC50 concentration measured after 96 hrs by benzidine-H2O2 based assay (reference value: 79.45%). The class given is cell-based.
For data set [14] the target is unchanged. In words: Inhibition of SMYD2 in HMBA-stiumulated mouse FLC clone 745 cells assessed as increase in erythroid differentiation at IC50 concentration measured after 72 hrs by benzidine-H2O2 based assay (reference value: 69.6%). The class given is cell-based.

The values below come from ChEMBL document CHEMBL5712920, “The histone methyltransferase inhibitor A-366 enhances hemoglobin expression in erythroleukemia cells upon co-exposure with chemical inducers in culture” (J Biol Res (Thessalon), 2021).

A value given as a limit tells only on which side of the number the result lay.

Chain of Histone-lysine N-methyltransferase EZH2 (Mus musculus) (Q61188 whole entry): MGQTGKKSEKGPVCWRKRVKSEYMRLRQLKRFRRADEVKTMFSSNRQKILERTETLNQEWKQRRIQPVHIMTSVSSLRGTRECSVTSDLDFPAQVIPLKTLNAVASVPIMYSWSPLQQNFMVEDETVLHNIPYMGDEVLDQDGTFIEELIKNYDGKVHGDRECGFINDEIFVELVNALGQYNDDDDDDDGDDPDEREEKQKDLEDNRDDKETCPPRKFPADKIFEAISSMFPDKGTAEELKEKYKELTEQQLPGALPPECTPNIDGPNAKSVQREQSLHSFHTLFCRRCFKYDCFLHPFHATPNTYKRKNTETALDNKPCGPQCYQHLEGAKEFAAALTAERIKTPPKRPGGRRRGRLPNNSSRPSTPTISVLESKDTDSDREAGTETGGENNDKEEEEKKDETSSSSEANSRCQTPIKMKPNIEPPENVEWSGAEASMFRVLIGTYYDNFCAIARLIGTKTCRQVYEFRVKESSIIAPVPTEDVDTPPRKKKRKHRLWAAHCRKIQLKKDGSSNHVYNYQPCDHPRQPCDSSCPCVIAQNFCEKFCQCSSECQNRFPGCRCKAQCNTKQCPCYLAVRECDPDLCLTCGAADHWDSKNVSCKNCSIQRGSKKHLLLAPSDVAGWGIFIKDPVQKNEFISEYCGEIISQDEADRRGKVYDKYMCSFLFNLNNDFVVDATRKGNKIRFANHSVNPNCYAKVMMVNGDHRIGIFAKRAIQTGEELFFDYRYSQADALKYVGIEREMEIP
Chain of N-lysine methyltransferase SMYD2 (Mus musculus) (Q8R5A0 whole entry): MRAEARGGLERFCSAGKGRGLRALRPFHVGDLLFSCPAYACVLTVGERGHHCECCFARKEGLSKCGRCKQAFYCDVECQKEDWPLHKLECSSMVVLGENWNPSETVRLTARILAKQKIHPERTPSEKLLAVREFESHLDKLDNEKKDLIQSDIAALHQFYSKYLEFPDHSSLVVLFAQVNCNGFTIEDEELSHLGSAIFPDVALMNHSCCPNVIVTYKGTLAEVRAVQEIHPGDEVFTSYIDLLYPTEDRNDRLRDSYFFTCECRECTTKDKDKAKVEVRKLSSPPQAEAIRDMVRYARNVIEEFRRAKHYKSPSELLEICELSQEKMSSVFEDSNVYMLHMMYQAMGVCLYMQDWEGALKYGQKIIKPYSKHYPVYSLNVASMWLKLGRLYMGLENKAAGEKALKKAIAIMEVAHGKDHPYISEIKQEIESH
Chain of Histone-lysine N-methyltransferase KMT5B (Mus musculus) (Q3U8K7 whole entry): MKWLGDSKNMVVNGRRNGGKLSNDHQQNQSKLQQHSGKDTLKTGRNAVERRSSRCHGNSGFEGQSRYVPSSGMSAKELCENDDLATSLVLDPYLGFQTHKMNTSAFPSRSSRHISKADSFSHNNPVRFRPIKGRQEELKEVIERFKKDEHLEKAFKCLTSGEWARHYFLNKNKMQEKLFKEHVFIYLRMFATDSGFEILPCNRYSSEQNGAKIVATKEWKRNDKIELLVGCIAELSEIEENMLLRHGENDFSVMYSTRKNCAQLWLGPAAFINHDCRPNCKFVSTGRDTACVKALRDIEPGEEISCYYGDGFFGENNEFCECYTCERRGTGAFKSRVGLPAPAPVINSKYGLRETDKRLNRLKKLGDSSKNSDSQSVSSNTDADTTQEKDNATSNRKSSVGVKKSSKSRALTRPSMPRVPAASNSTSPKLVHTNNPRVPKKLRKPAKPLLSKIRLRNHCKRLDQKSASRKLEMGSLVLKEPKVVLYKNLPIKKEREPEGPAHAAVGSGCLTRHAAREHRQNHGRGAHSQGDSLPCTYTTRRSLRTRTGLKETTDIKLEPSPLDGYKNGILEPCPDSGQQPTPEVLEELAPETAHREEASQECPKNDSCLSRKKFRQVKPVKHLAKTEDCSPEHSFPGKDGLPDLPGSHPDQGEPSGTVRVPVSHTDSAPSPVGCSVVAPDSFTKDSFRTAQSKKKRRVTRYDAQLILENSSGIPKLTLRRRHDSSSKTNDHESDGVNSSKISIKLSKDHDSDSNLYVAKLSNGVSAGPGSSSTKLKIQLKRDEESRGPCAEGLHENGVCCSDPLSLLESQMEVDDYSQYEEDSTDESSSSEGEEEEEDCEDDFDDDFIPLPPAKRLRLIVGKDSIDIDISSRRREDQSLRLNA
Chain of Protein arginine N-methyltransferase 3 (Mus musculus) (Q922H1 whole entry): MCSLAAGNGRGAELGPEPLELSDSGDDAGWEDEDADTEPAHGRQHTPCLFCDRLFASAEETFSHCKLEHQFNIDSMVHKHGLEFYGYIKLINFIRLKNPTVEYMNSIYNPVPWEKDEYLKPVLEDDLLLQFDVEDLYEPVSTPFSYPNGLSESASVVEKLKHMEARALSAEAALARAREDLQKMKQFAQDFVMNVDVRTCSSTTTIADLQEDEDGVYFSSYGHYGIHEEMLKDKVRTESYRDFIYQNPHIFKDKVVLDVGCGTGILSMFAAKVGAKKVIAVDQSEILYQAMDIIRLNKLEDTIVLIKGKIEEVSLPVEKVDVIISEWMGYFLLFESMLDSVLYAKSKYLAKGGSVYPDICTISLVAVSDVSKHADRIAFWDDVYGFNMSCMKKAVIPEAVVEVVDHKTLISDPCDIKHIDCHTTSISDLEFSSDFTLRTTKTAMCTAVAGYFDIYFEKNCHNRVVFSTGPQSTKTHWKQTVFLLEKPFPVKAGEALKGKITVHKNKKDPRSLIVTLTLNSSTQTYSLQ
Chain of Histone-lysine N-methyltransferase, H3 lysine-79 specific (Mus musculus) (F7CVL0 as listed by the source): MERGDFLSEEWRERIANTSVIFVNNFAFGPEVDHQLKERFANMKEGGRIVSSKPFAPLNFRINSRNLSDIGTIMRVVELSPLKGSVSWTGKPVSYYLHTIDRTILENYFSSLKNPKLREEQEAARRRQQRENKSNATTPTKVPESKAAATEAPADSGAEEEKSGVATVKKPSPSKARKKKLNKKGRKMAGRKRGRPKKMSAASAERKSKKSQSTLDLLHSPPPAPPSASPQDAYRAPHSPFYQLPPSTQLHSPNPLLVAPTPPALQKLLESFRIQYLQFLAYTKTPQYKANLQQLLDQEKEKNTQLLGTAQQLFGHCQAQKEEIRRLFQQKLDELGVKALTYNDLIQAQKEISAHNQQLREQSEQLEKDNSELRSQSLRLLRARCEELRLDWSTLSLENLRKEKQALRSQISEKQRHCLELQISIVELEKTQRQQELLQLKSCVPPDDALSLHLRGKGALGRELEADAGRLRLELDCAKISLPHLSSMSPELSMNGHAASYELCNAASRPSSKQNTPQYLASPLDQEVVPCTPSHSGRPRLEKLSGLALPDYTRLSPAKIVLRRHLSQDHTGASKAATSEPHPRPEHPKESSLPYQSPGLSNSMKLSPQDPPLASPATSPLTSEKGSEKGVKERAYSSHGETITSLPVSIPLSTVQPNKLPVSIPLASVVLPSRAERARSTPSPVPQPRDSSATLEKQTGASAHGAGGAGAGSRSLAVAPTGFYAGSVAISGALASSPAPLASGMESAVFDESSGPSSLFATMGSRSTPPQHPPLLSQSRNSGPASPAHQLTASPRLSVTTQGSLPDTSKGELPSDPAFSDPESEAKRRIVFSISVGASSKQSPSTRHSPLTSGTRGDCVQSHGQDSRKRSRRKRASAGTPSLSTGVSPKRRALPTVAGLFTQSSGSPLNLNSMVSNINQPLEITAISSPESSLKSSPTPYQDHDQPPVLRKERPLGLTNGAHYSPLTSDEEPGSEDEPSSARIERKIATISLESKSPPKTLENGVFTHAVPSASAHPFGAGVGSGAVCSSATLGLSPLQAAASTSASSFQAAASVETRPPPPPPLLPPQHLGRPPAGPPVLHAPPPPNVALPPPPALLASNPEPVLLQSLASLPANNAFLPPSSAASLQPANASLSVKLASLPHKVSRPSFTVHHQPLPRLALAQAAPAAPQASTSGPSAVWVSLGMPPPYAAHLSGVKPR

As to `COc1cc2c(NC3CCN(C(C)C)CC3)nc(N3CCC(F)(F)CC3)nc2cc1OCCCN1CCCC1`, the “inhibition (INH)” value in [1] and in data set [4] was less than 1% throughout. Further, in data set [2], the viability at 48 h worked out at 4.2%. For the same compound, the Activity entry with FLC clone 745 is “Toxic”. Moreover, the IC50 at 48 h in data set [3] was found to be 1.6 µM.
For `CC(C)N(CCCNC(=O)Nc1ccc(C(C)(C)C)cc1)C[C@H]1O[C@@H](n2cc(Br)c3c(N)ncnc32)[C@H](O)[C@@H]1O`, the viability at 48 h in data set [2] amounted to 23.9%. Further, the inhibition is 6.64% in data set [5] and 4.3% in data set [6]. The half-maximal inhibitory concentration (IC50) at 48 h in data set [3] is 2.3 µM.
Regarding `O=C(NCC(=O)N1CCCC1)Nc1ccc2cnccc2c1`, the viability at 48 h in [2] turned out to be 31.6%. Moreover, the values for the inhibition in [7] and in data set [8] were 47.7% and 18.9%, respectively. For the same compound, the concentration for half-maximal inhibition (IC50) at 48 h in [3] came out at 11 µM.
As for `O=C([C@@H](Cc1cccc(C(F)(F)F)c1)NS(=O)(=O)c1cc(F)c2c(c1)CCNC2)N1CCCC1`, in data set [2], the viability at 48 h worked out at 18.7%. Besides, the half-inhibitory concentration (IC50) at 48 h in [3] turned out to be 20 µM.
As to `CCc1cc(C)[nH]c(=O)c1CNC(=O)c1cc(-c2ccc(N3CCN(C(C)C)CC3)nc2)cc2c1cnn2C(C)C`, the inhibition in [9] and in data set [10] was less than 1% throughout. For the same compound, in [2], the viability at 48 h worked out at 6.96%. The concentration for half-maximal inhibition (IC50) at 48 h in [3] was 3.2 µM.
Turning to `Clc1cc2c(NC3CCCC3)nnc(-c3ccncc3)c2cc1Cl`, the viability at 48 h in [2] was found to be 27.2%. Further, the inhibition in data set [11] was 19%; in data set [12], less than 1%. Also, the concentration for half-maximal inhibition (IC50) at 48 h in [3] amounted to 20 µM.
Turning to `CCN(C(=O)CO)[C@H]1CN(/C(=N\C#N)Nc2cccc(OC(F)F)c2)N=C1c1ccc(Cl)c(Cl)c1`, the viability at 48 h in data set [2] was found to be 22.8%. In addition, the inhibition is 22.6% in [13] and 12.7% in [14]. Also, the IC50 at 48 h in [3] stood at 4.7 µM.
As to `CN1CCN(c2ccc(-c3cccc(CN4CCOCC4)c3)cc2NC(=O)c2c[nH]c(=O)cc2C(F)(F)F)CC1`, the viability at 48 h in data set [2] came out at 7.57%. For the same compound, the Activity entry in the data set with FLC clone 745 was “Toxic”.
On to `COc1cc2c(NC3CCN(C(C)C)CC3)nc(C3CCCCC3)nc2cc1OCCCN1CCCC1`, for which the “inhibition (INH)” value in data set [1] and in [4] was less than 1% throughout. Further, the viability at 48 h in data set [2] worked out at 7.56%. In addition, the Activity entry in the data set on FLC clone 745 is on record as “Toxic”. The IC50 at 48 h in data set [3] was 0.44 µM.
As for `CCCc1cc(C)[nH]c(=O)c1CNC(=O)c1cc(-c2ccnc(N3CCN(C)CC3)c2)cc2c1cnn2C(C)C`, the inhibition in [9] and in [10] was less than 1% in each case. The viability at 48 h in data set [2] came out at 20.6%. For the same compound, the concentration for half-maximal inhibition (IC50) at 48 h in [3] worked out at 2.2 µM.
Take `Cc1cn(CCN2CCN(c3ccccc3-c3cc(C#N)cc(C(=O)NCCCN4CCCC4)c3)CC2)c2ccccc12`: the viability at 48 h in [2] was 16.6%. Besides, the inhibition in data set [13] amounted to 9%; in data set [14] it was 1.3%. Besides, in data set [3], the IC50 at 48 h came to 0.68 µM.
